The values below come from ChEMBL document CHEMBL1152796, “Azole antimicrobial pharmacophore-based tetrazoles: synthesis and biological evaluation as potential antimicrobial and anticonvulsant agents” (Bioorg Med Chem, 2009).

≈ marks a conversion by molar mass, not a printed value. Calls of active or inactive are those of the source.

Test [1] relates to Aspergillus niger. The experiment in a line: Antifungal activity against Aspergillus niger isolate after 72 hrs by twofold serial dilution method. The format is functional, organism-based.
The subject of test [2] is Aspergillus fumigatus. Nature of the test: Antifungal activity against Aspergillus fumigatus isolate at 1 mg/mL after 7 days by agar diffusion method. It is filed as functional. The following applies: 168 h, read-out: Diameter of inhibition zone. The method in brief: (§1)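 Agar disc diffusion: 5 mm sterile paper discs soaked in 1 mg/mL test solution in DMSO were placed on agar seeded with the organism, in triplicate, with a DMSO-only control. Bacterial plates were incubated at 37 °C for 24 h and fungal plates for 7 days. Read-out was the average inhibition-zone diameter in mm. Fungi were clinical isolates.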
In general terms: In agar diffusion tests the substance spreads into inoculated agar from a disc or well.

Test [3] relates to Candida tropicalis. Nature of the test: Antifungal activity against Candida tropicalis isolate after 72 hrs by twofold serial dilution method. The format is functional, organism-based.
The subject of test [4] is Escherichia coli. Nature of the test: Antibacterial activity against Escherichia coli ATCC 25922 after 24 to 48 hrs by twofold serial dilution method. The format is functional. The method in brief: (§2)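 Broth microdilution in Müller–Hinton broth. DMSO stocks at 800 were diluted twofold from 400 down to 6.25. Wells received 10^6 CFU/mL bacterial suspension and were incubated at 36 °C for 24–48 h, with controls. MIC was read per well. Duplicate assays; run only for compounds giving inhibition zones ≥14 mm.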

Test [5] has as its system Klebsiella pneumoniae. Nature of the test: Antibacterial activity against Klebsiella pneumoniae isolate after 24 to 48 hrs by twofold serial dilution method. It is filed as functional. Summed up: as §2
Test [6] has as its system Bacillus subtilis. Nature of the test: Antibacterial activity against Bacillus subtilis NRRL B-14819 after 24 to 48 hrs by twofold serial dilution method. It is filed as functional. The method in brief:
as §2

Test [7] has as its system Bacillus subtilis. The experiment in a line: Antibacterial activity against Bacillus subtilis NRRL B-14819 at 1 mg/mL after 24 hrs by agar diffusion method. It is filed as functional. The settings on record: read-out: Diameter of inhibition zone. Summed up: as §1
The test system of test [8] is Staphylococcus aureus. Nature of the test: Antibacterial activity against Staphylococcus aureus ATCC 6538 at 1 mg/mL after 24 hrs by agar diffusion method. It is filed as functional. The following applies: ATCC 6538, 24 h, read-out: Diameter of inhibition zone. Summed up:
as §1

Test [9] concerns Trichophyton rubrum. Nature of the test: Antifungal activity against Trichophyton rubrum isolate after 72 hrs by twofold serial dilution method. It is filed as functional, organism-based.
The test system of test [10] is Candida albicans. Nature of the test: Antifungal activity against Candida albicans isolate at 1 mg/mL after 7 days by twofold serial dilution method. It is filed as functional. The following applies: 168 h, read-out: Diameter of inhibition zone.
The test system of test [11] is Staphylococcus aureus. Nature of the test: Antibacterial activity against Staphylococcus aureus ATCC 6538 after 24 to 48 hrs by twofold serial dilution method. The format is functional. The method in brief: as §2
The subject of test [12] is Pseudomonas aeruginosa. Nature of the test: Antibacterial activity against Pseudomonas aeruginosa ATCC 27853 after 24 to 48 hrs by twofold serial dilution method. It is filed as functional. The method in brief: as §2
Test [13] relates to Escherichia coli. The experiment in a line: Antibacterial activity against Escherichia coli ATCC 25922 at 1 mg/mL after 24 hrs by agar diffusion method. It is filed as functional. The settings on record: ATCC 25922, 24 h, read-out: Diameter of inhibition zone. Summed up: as §1
Test [14] deals with Micrococcus luteus. Nature of the test: Antibacterial activity against Micrococcus luteus ATCC 21881 at 1 mg/mL after 24 hrs by agar diffusion method. The format is functional. The following applies: ATCC 21881, 24 h, read-out: Diameter of inhibition zone. The method in brief: as §1
Test [15] concerns Pseudomonas aeruginosa. Nature of the test: Antibacterial activity against Pseudomonas aeruginosa ATCC 27853 at 1 mg/mL after 24 hrs by agar diffusion method. The following applies: ATCC 27853, 24 h, read-out: Diameter of inhibition zone. The format is functional. The method in brief: as §1
The subject of test [16] is Micrococcus luteus. Nature of the test: Antibacterial activity against Micrococcus luteus ATCC 21881 after 24 to 48 hrs by twofold serial dilution method. The format is functional. Summed up: as §2
Test [17] deals with Klebsiella pneumoniae. Nature of the test: Antibacterial activity against Klebsiella pneumoniae isolate at 1 mg/mL after 24 hrs by agar diffusion method. The format is functional. The settings on record: read-out: Diameter of inhibition zone. The method in brief:
as §1

Test [18] has as its system Pichia kudriavzevii. Nature of the test: Antifungal activity against Candida krusei isolate after 72 hrs by twofold serial dilution method. The format is functional, organism-based.

By zone of inhibition is commonly meant the extent of the growth-free halo in a diffusion test. What is called MIC is the smallest concentration in the dilution series that meets the test's criterion for growth inhibition. Low values mean a more susceptible organism, high ones a less susceptible organism. For the molecule `Clc1ccc(C(Cn2nnc(-c3ccccc3)n2)OCc2nnc(Nc3ccccc3)o2)cc1` (stereo not given), the result in test [1], in test [3], in [9] and in test [18] was inactive. Also, the zone of inhibition at 1000 µg/mL in [2], in test [7], in test [8], in [10], in [13] and in test [14] was no less than 14 mm each time. The zone of inhibition at 1000 µg/mL in test [15] and in test [17] was no less than 14 mm in each case. Further, the MIC came out at 25 µg/mL (≈ 52.8 µM) in test [4]; 100 µg/mL (≈ 211 µM) in [5]; 50 µg/mL (≈ 106 µM) in [6]; 12.5 µg/mL (≈ 26.4 µM) in [11]; 100 µg/mL (≈ 211 µM) in test [12]; 100 µg/mL (≈ 211 µM) in [16].

`Clc1ccc(/C=C/n2nnc(-c3ccccc3)n2)cc1`: the outcome in [1], in test [3], in test [9] and in test [18] was inactive. The zone of inhibition at 1000 µg/mL in test [2], in test [7], in [8], in test [10], in test [13] and in test [14] was no less than 14 mm in each case. The zone of inhibition at 1000 µg/mL in [15] and in test [17] was no less than 14 mm throughout. Also, the MIC is 100 µg/mL (≈ 354 µM) in [4]; no less than 200 µg/mL in test [5]; no less than 200 µg/mL in [6]; 100 µg/mL (≈ 354 µM) in [11]; no less than 200 µg/mL in test [12]; no less than 200 µg/mL in [16].

`O=C(COC(Cn1nnnc1Cc1ccccc1)c1ccc(Cl)cc1)NNC(=S)Nc1ccccc1` (stereo not given): the outcome in test [1], in test [3], in test [9] and in [18] was inactive. Besides, the zone of inhibition at 1000 µg/mL in test [2], in [7], in test [8], in test [10], in test [13] and in test [14] was no less than 14 mm throughout. The zone of inhibition at 1000 µg/mL in test [15] and in test [17] was no less than 14 mm in each case. For the same molecule, the minimum inhibitory concentration (MIC) in [4] was 100 µg/mL (≈ 192 µM); in test [5] it was no less than 200 µg/mL; in test [6], no less than 200 µg/mL; in test [11] it was 100 µg/mL (≈ 192 µM); in test [12], no less than 200 µg/mL; in test [16], 100 µg/mL (≈ 192 µM).

In the case of `CC1(C)S[C@@H]2[C@H](NC(=O)[C@H](N)c3ccccc3)C(=O)N2[C@H]1C(=O)O.O.O.O` [AMPICILLIN TRIHYDRATE], the MIC in test [4] turned out to be 6.25 µg/mL; in test [5], 12.5 µg/mL; in test [6], 12.5 µg/mL; in [11], 6.25 µg/mL; in test [12] it was 12.5 µg/mL; in test [16], 12.5 µg/mL.

Consider `O=C(COC(Cn1nnnc1Cc1ccccc1)c1ccc(Cl)cc1)NNC(=S)Nc1ccc(Cl)cc1` (stereo not given), for which the result in test [1], in test [3], in test [9] and in [18] was inactive. Moreover, the zone of inhibition at 1000 µg/mL in test [2], in [7], in test [8], in test [10], in test [13] and in [14] was no less than 14 mm in each case. For the same molecule, the zone of inhibition at 1000 µg/mL in test [15] and in [17] was no less than 14 mm each time. For the same molecule, the minimal inhibitory concentration (MIC) in test [4] was no less than 200 µg/mL; in [5], no less than 200 µg/mL; in test [6], no less than 200 µg/mL; in [11], 100 µg/mL (≈ 180 µM); in test [12] it was no less than 200 µg/mL; in [16], no less than 200 µg/mL.

Consider `Sc1nnc(COC(Cn2nnc(-c3ccccc3)n2)c2ccc(Cl)cc2)n1-c1ccc(Cl)cc1` (stereo not given), for which the outcome in test [1], in [3], in test [9] and in [18] was inactive. Besides, the zone of inhibition at 1000 µg/mL in [2], in test [7], in test [8], in test [10], in test [13] and in test [14] was no less than 14 mm in each case. The zone of inhibition at 1000 µg/mL in test [15] and in test [17] was no less than 14 mm each time. Moreover, the MIC in test [4] was 100 µg/mL (≈ 191 µM); in test [5], 100 µg/mL (≈ 191 µM); in [6] it was 50 µg/mL (≈ 95.3 µM); in test [11], 25 µg/mL (≈ 47.7 µM); in [12] it was no less than 200 µg/mL; in test [16], 100 µg/mL (≈ 191 µM).

For the molecule `O=C(O)COC(Cn1nnc(-c2ccccc2)n1)c1ccc(Cl)cc1` (stereo not given), the outcome in test [1], in [3], in [9] and in test [18] was inactive. Further, the zone of inhibition at 1000 µg/mL in test [2], in test [7], in test [8], in test [10], in test [13] and in [14] was no less than 14 mm in each case. Moreover, the zone of inhibition at 1000 µg/mL in [15] and in test [17] was no less than 14 mm each time. The minimum inhibitory concentration (MIC) in [4] is no less than 200 µg/mL; in [5], no less than 200 µg/mL; in test [6] it was 100 µg/mL (≈ 279 µM); in test [11], 100 µg/mL (≈ 279 µM); in [12], no less than 200 µg/mL; in test [16] it was no less than 200 µg/mL.

For the molecule `O=C(COC(Cn1nnc(-c2ccccc2)n1)c1ccc(Cl)cc1)N/N=C/c1ccc(Cl)cc1` (stereo not given), the result in test [1], in test [3], in test [9] and in [18] was inactive. Also, the zone of inhibition at 1000 µg/mL in test [2], in test [7], in [8], in test [10], in test [13] and in test [14] was no less than 14 mm throughout. The zone of inhibition at 1000 µg/mL in test [15] and in [17] was no less than 14 mm in each case. Further, the minimum inhibitory concentration (MIC) in test [4] is 100 µg/mL (≈ 202 µM); in [5], no less than 200 µg/mL; in [6], 50 µg/mL (≈ 101 µM); in test [11] it was 50 µg/mL (≈ 101 µM); in test [12] it was no less than 200 µg/mL; in test [16], 100 µg/mL (≈ 202 µM).

In the case of `NNC(=O)COC(Cn1nnc(-c2ccccc2)n1)c1ccc(Cl)cc1` (stereo not given), the result in test [1], in test [3], in test [9] and in [18] was inactive. The MIC was no less than 200 µg/mL in test [4]; no less than 200 µg/mL in test [5]; no less than 200 µg/mL in test [6]; 100 µg/mL (≈ 268 µM) in test [11]; no less than 200 µg/mL in test [12]; no less than 200 µg/mL in test [16].

In the case of `CCOC(=O)COC(Cn1nnc(-c2ccccc2)n1)c1ccc(Cl)cc1` (stereo not given), the result in test [1], in test [3], in test [9] and in [18] was inactive. In addition, the zone of inhibition at 1000 µg/mL in [2], in test [7], in test [8], in [10], in test [13] and in [14] was no less than 14 mm each time. Also, the zone of inhibition at 1000 µg/mL in [15] and in test [17] was no less than 14 mm throughout. The MIC in test [4] is no less than 200 µg/mL; in test [5], no less than 200 µg/mL; in test [6], no less than 200 µg/mL; in test [11] it was 100 µg/mL (≈ 259 µM); in [12] it was no less than 200 µg/mL; in test [16], no less than 200 µg/mL.
